Results as given in ChEMBL document CHEMBL4368912, “Discovery and Development of N-[4-(1-Cyclobutylpiperidin-4-yloxy)phenyl]-2-(morpholin-4-yl)acetamide Dihydrochloride (SUVN-G3031): A Novel, Potent, Selective, and Orally Active Histamine H3 Receptor Inverse Agonist with Robust Wake-Promoting Activity” (J Med Chem, 2019).

Columns and labels:
Histamine H3 receptor = Histamine H3 receptor (Homo sapiens, UniProt Q9Y5N1); test: Displacement of [3]-RAMH from recombinant human histamine H3 receptor expressed in CHO-K1 cell membranes after 60 mins by scintillation counting
Histamine H3 receptor, sequence (Q9Y5N1 whole entry): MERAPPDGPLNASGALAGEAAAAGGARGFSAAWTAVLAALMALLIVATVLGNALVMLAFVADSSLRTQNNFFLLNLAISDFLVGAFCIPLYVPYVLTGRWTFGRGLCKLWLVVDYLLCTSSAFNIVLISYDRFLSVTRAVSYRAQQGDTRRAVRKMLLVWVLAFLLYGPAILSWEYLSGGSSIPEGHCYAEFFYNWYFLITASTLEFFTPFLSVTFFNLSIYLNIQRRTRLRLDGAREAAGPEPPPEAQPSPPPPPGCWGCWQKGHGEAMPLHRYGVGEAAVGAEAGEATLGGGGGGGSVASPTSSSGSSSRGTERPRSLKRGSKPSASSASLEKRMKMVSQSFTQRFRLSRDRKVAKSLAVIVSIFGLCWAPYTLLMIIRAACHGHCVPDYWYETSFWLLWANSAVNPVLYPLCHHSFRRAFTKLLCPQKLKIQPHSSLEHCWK

[1] = Partition coefficient, log P of the compound; format: physicochemical; settings: octanol/water
[2] = Dissociation constant, pKa1 of the compound by potentiometric titration assay; format: physicochemical
[3] = Lipophilicity, log D of the compound at pH 7.4; format: physicochemical; settings: buffer
[4] = Dissociation constant, pKa2 of the compound by potentiometric titration assay; format: physicochemical
[5] = Half life in Wistar rat at 1 mg/kg, iv by LC-MS/MS analysis; format: ADME, organism-based; settings: in vivo
Method in brief: (§1)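 Fasted male Wistar rats dosed i.v. in water for injection at 2 mL/kg. Clearance and half-life derived from the i.v. plasma profile.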

[6] = Clearance in Wistar rat at 1 mg/kg, iv by LC-MS/MS analysis; format: ADME, organism-based; settings: in vivo; method in brief: as §1
[7] = Ratio of drug uptake in Wistar rat brain to plasma at 3 mg/kg, po by LC-MS/MS analysis; format: ADME, organism-based; settings: brain and plasma, read-out: BPR
Method in brief: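 Fasted male Wistar rats were dosed orally with water for injection as the vehicle. Total brain and plasma concentrations were measured at 1 h after dosing and expressed as a ratio.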

[8] = AUC (0 to 24 hrs) in Wistar rat at 3 mg/kg, po by LC-MS/MS analysis; format: ADME, organism-based; design: dose 3 mg/kg, time < 24 hr, route oral; settings: in vivo
Method in brief: (§2)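 Fasted male Wistar rats; compound in water for injection, given i.v. (2 mL/kg) or p.o. (10 mL/kg). Plasma exposure measured as AUC0-24hr.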

[9] = AUC (0 to 24 hrs) in Wistar rat at 1 mg/kg, iv by LC-MS/MS analysis; format: ADME, organism-based; design: time < 24 hr, dose 1 mg/kg, route intravenous; settings: Wistar, in vivo; method in brief: as §2
[10] = Volume of distribution at steady state in Wistar rat at 3 mg/kg, po or 1 mg/kg, iv by LC-MS/MS analysis; format: ADME, organism-based; settings: Wistar, in vivo, read-out: Vdss
Method in brief: (§3)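 Fasted male Wistar rats were dosed orally and intravenously, with water for injection as the vehicle for both routes, at dosing volumes of 10 mL/kg p.o. and 2 mL/kg i.v.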

[11] = Oral bioavailability in Wistar rat at 3 mg/kg by LC-MS/MS analysis; format: ADME, organism-based; settings: in vivo; method in brief: as §3
[12] = Tmax in Wistar rat at 3 mg/kg, po or 1 mg/kg, iv by LC-MS/MS analysis; format: ADME, organism-based; settings: in vivo; method in brief: as §3

Compound: CN(C)CC(=O)Nc1ccc(OC2CCN(C3CCC3)CC2)cc1
- Ki (Histamine H3 receptor): 6 nM

Compound: CCN(C(=O)CN1CCOCC1)c1ccc(OC2CCN(C3CCC3)CC2)cc1
- Ki (Histamine H3 receptor): 10.8 nM

Compound: C[C@@H]1CCCN1CC(=O)Nc1ccc(OC2CCN(C3CCC3)CC2)cc1
- Ki (Histamine H3 receptor): 2.6 nM

Compound: CC(C)N1CCC(Oc2ccc(NC(=O)CN3CCCCC3)cc2)CC1
- Ki (Histamine H3 receptor): 3.8 nM
- logP [1]: 3.4
- pKa [2]: 9.4
- logD [3]: 1.6
- pKa [4]: 7.2

Compound: CCN(CC)CC(=O)Nc1ccc(OC2CCN(C3CCC3)CC2)cc1
- Ki (Histamine H3 receptor): 11.7 nM

Compound: O=C(CN1CCCC1)Nc1ccc(OC2CCN(C3CCCC3)CC2)cc1
- Ki (Histamine H3 receptor): 3.8 nM

Compound: CC(C)N1CCC(Oc2ccc(C(=O)NCCN3CCCCC3)cc2)CC1
- Ki (Histamine H3 receptor): 9.5 nM

Compound: O=C(NCCN1CCOCC1)c1ccc(OC2CCN(C3CCC3)CC2)cc1
- half-life [5]: 13.8 h
- Ki (Histamine H3 receptor): 2.8 nM
- clearance [6]: 3.06 L/h/kg
- Kp [7]: 0.07
- AUC(0-t) at 24 h [8]: 0.347 µg·h/mL
- AUC(0-t) at 24 h [9]: 0.255 µg·h/mL
- Vd [10]: 45 L/kg
- bioavailability [11]: 46%
- Tmax [12]: 1.33 h

Compound: O=C(CN1CCOCC1)Nc1ccc(OC2CCN(C3CCCC3)CC2)cc1
- Ki (Histamine H3 receptor): 29.9 nM

Compound: C[C@@H]1CCCN1Cc1ccc(NC(=O)CN2CCOCC2)cc1
- Ki (Histamine H3 receptor): 3570 nM

Compound: O=C(CN1CCOCC1)Nc1ccc(N2CCN(C3CCC3)CC2)cc1
- Ki (Histamine H3 receptor): 532 nM

Compound: O=C(NCCN1CCCC1)c1ccc(OC2CCN(C3CCCC3)CC2)cc1
- Ki (Histamine H3 receptor): 2.4 nM
- clearance [6]: 9.36 L/h/kg
- AUC(0-t) at 24 h [8]: 0.205 µg·h/mL
- AUC(0-t) at 24 h [9]: 0.174 µg·h/mL
- Vd [10]: 135 L/kg
- bioavailability [11]: 48%
- Tmax [12]: 3.33 h

Compound: O=C(CN1CCOCC1)Nc1ccccc1OC1CCN(C2CCC2)CC1
- Ki (Histamine H3 receptor): > 10000 nM

Compound: O=C(NCCN1CCCC1)c1ccc(OC2CCN(C3CCC3)CC2)cc1
- Ki (Histamine H3 receptor): 2.9 nM

Compound: Cc1cc(OC2CCN(C3CCC3)CC2)ccc1NC(=O)CN1CCCCC1
- Ki (Histamine H3 receptor): 3.3 nM

Compound: O=C(CN1CCS(=O)(=O)CC1)Nc1ccc(OC2CCN(C3CCC3)CC2)cc1
- Ki (Histamine H3 receptor): 9.17 nM

Compound: CC(C)N1CCCN(CC(=O)Nc2ccc(OC3CCN(C4CCC4)CC3)cc2)CC1
- Ki (Histamine H3 receptor): 0.96 nM

Compound: O=C(CN1CCOCC1)Nc1ccc(OC2CCNCC2)cc1
- Ki (Histamine H3 receptor): > 10000 nM

Compound: Cl.Cl.O=C(CN1CCCC1)Nc1ccc(OC2CCN(C3CCC3)CC2)cc1
- Ki (Histamine H3 receptor): 1.1 nM
- clearance [6]: 0.814 L/h/kg
- AUC(0-t) at 24 h [8]: 0.556 µg·h/mL
- AUC(0-t) at 24 h [9]: 0.757 µg·h/mL
- logP [1]: 3.2
- pKa [2]: 9.1
- logD [3]: 1.2
- Vd [10]: 34.8 L/kg
- pKa [4]: 7.4
- bioavailability [11]: 17%
- Tmax [12]: 3.33 h

Compound: O=C(CN1CCC(O)CC1)Nc1ccc(OC2CCN(C3CCC3)CC2)cc1
- Ki (Histamine H3 receptor): 6.4 nM

Compound: O=C(CN1CCOC(CO)C1)Nc1ccc(OC2CCN(C3CCC3)CC2)cc1 (centres undefined)
- Ki (Histamine H3 receptor): 4.05 nM

Compound: O=C(CN1CCOCC1)Nc1cccc(OC2CCN(C3CCC3)CC2)c1
- Ki (Histamine H3 receptor): 212 nM

Compound: C[C@@H]1CCCN1CCc1ccc(NC(=O)CN2CCOCC2)cc1
- Ki (Histamine H3 receptor): 108 nM

Compound: CC(=O)N1CCN(CC(=O)Nc2ccc(OC3CCN(C4CCC4)CC3)cc2)CC1
- Ki (Histamine H3 receptor): 5.39 nM

Compound: O=C(CN1CCC(F)CC1)Nc1ccc(OC2CCN(C3CCC3)CC2)cc1
- Ki (Histamine H3 receptor): 11 nM

Compound: O=C(CN1CCC(F)(F)CC1)Nc1ccc(OC2CCN(C3CCC3)CC2)cc1
- Ki (Histamine H3 receptor): 23.6 nM
